Experimental data as given in ChEMBL document CHEMBL1143257, “Structure-activity relationships of novel HIV-1 protease inhibitors containing the 3-amino-2-chlorobenzoyl-allophenylnorstatine structure” (Bioorg Med Chem, 2008).
One block for each compound: values may come before it.

Legend:
[1] = test system: Human immunodeficiency virus 1; test: Antiviral activity against HIV1 mutant strain 1; type: functional, organism-based
How it was run: (§1)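 PhenoSense phenotypic susceptibility assay on multi-drug-resistant clinical HIV-1 protease variant strains, run in parallel with a wild-type reference. EC50 read in µM. Fold change is mutant EC50 divided by wild-type EC50.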

[2] = test system: Human immunodeficiency virus 1; test: Ratio of EC50 for HIV1 mutant strain 4 to EC50 for wild type HIV1; type: functional
[3] = test system: Human immunodeficiency virus 1; test: Antiviral activity against HIV1 mutant strain 4; type: functional, organism-based
[4] = test system: Human immunodeficiency virus 1; test: Antiviral activity against HIV1 mutant strain 2; type: functional, organism-based
How it was run: (§2)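 PhenoSense phenotypic assay. Strain 2 protease carries L10I, G16A, K45V, F53L, I54V, K55N, D60E, L63P, A71V, I72K, V77I, V82F, I84V, L90M, I93L. EC50 in µM. Fold change is versus the wild-type EC50.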

[5] = test system: Human immunodeficiency virus 1; test: Antiviral activity against multidrug resistant HIV1; type: functional, organism-based; how it was run: as §1
[6] = AUC in Beagle dog at 15 mg/kg, po co-administered with 7.5 mg/kg of ritonavir, po; type: ADME, organism-based, Canis lupus familiaris; settings: plasma
[7] = Metabolic stability in dog liver microsomes assessed as compound remaining at 5 uM in presence of 0.5 uM ritonavir by RP-HPLC; type: ADME, Canis lupus familiaris, Microsome; settings: with ritonavir 0.5 uM, read-out: Stability
[8] = test system: Liver; test: Metabolic stability in dog liver microsomes assessed as compound remaining in presence of NADPH by RP-HPLC; type: ADME, Canis lupus familiaris, Microsome
How it was run: (§3)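 Test drug at 5 µM incubated with liver microsomes (0.5 mg/ml) plus cofactor (1 mM NADPH or 5 mM UDPGA) at 37 °C for 30 min. Residual drug measured by RP-HPLC. Values are the mean percent remaining of duplicates.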

[9] = test system: Human immunodeficiency virus 1; test: Antiviral activity against HIV1 mutant strain 3; type: functional, organism-based
[10] = Metabolic stability in human liver microsomes assessed as compound remaining at 5 uM in presence of UDPGA by RP-HPLC; type: ADME, Microsome; settings: read-out: Stability; how it was run: as §3
[11] = test system: Human immunodeficiency virus 1; test: Antiviral activity against wild type HIV1; type: functional, organism-based
[12] = Metabolic stability in rat liver microsomes assessed as compound remaining at 5 uM in presence of 2.5 uM ritonavir by RP-HPLC; type: ADME, Microsome; settings: with ritonavir 2.5 uM, read-out: Stability
[13] = Metabolic stability in dog liver microsomes assessed as compound remaining at 5 uM in presence of 2.5 uM ritonavir by RP-HPLC; type: ADME, Canis lupus familiaris, Microsome; settings: with ritonavir 2.5 uM, read-out: Stability
[14] = test system: Liver; test: Metabolic stability in dog liver microsomes assessed as compound remaining in presence of UDPGA by RP-HPLC; type: ADME, Canis lupus familiaris, Microsome; how it was run: as §3
[15] = test system: Human immunodeficiency virus 1; test: Ratio of EC50 for HIV1 mutant strain 3 to EC50 for wild type HIV1; type: functional
[16] = Metabolic stability in human liver microsomes assessed as compound remaining at 5 uM in presence of 0.5 uM ritonavir by RP-HPLC; type: ADME, Microsome; settings: with ritonavir 0.5 uM, read-out: Stability
[17] = test system: Human immunodeficiency virus 1; test: Antiviral activity against HIV1 mutant strain 6; type: functional, organism-based
[18] = Cmax in Beagle dog at 15 mg/kg, po; type: ADME, organism-based, Canis lupus familiaris; design: dose 15 mg/kg, route oral; settings: in vivo
[19] = Cmax in Beagle dog at 15 mg/kg, po co-administered with 7.5 mg/kg of ritonavir, po; type: ADME, organism-based, Canis lupus familiaris; design: dose 15 mg/kg, route oral; settings: in vivo
[20] = Volume of distribution at steady state in Beagle dog at 15 mg/kg, iv; type: ADME, organism-based, Canis lupus familiaris; design: dose 15 mg/kg, route intravenous; settings: in vivo, read-out: Vdss
[21] = Plasma concentration in Beagle dog at 15 mg/kg, po after 12 hrs; type: ADME, organism-based, Canis lupus familiaris; design: dose 15 mg/kg, route oral
[22] = Tmax in Beagle dog at 15 mg/kg, po co-administered with 7.5 mg/kg of ritonavir, po; type: ADME, organism-based, Canis lupus familiaris; settings: in vivo
[23] = test system: Human immunodeficiency virus 1; test: Ratio of EC50 for HIV1 mutant strain 7 to EC50 for wild type HIV1; type: functional
How it was run: (§4)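 PhenoSense phenotypic assay. Strain 7 protease mutations include T4A, L10I, K20R, L23I, L33F, E35D, M36I, K43T, M46L. EC50 in µM. Fold change is versus the wild-type EC50.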

[24] = molecular target: Protease (Human immunodeficiency virus 1, UniProt Q9YQ12); test: Inhibition of HIV1 protease
Sequence of Protease (Q9YQ12 whole entry): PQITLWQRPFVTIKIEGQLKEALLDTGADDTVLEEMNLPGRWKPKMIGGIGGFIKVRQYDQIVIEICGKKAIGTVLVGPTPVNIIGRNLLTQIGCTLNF

[25] = AUC in Beagle dog at 15 mg/kg, po; type: ADME, organism-based, Canis lupus familiaris; design: dose 15 mg/kg, route oral; settings: plasma
[26] = Metabolic stability in human liver microsomes assessed as compound remaining at 5 uM in presence of 2.5 uM ritonavir by RP-HPLC; type: ADME, Microsome; settings: with ritonavir 2.5 uM, read-out: Stability
[27] = test system: Human immunodeficiency virus 1; test: Ratio of EC50 for HIV1 mutant strain 1 to EC50 for wild type HIV1; type: functional; how it was run: as §1
[28] = Tmax in Beagle dog at 15 mg/kg, po; type: ADME, organism-based, Canis lupus familiaris; design: dose 15 mg/kg, route oral; settings: in vivo
[29] = Metabolic stability in dog liver microsomes assessed as compound remaining at 5 uM by RP-HPLC; type: ADME, Canis lupus familiaris, Microsome; settings: read-out: Stability; how it was run: as §3
[30] = Oral bioavailability in Beagle dog at 15 mg/kg; type: ADME, organism-based, Canis lupus familiaris; settings: in vivo
[31] = test system: Human immunodeficiency virus 1; test: Ratio of EC50 for HIV1 mutant strain 5 to EC50 for wild type HIV1; type: functional
[32] = test system: Human immunodeficiency virus 1; test: Ratio of EC50 for HIV1 mutant strain 6 to EC50 for wild type HIV1; type: functional
[33] = Plasma concentration in Beagle dog at 15 mg/kg, po after 12 hrs co-administered with 7.5 mg/kg of ritonavir, po; type: ADME, organism-based, Canis lupus familiaris
[34] = test system: Human immunodeficiency virus 1; test: Antiviral activity against HIV1 3B; type: functional, organism-based; settings: Human immunodeficiency virus 1, 3B
[35] = Metabolic stability in human liver microsomes assessed as compound remaining at 5 uM in presence of NADPH by RP-HPLC; type: ADME, Microsome; settings: read-out: Stability; how it was run: as §3
[36] = Metabolic stability in human liver microsomes assessed as compound remaining at 5 uM by RP-HPLC; type: ADME, Microsome; settings: read-out: Stability; how it was run: as §3
[37] = test system: Human immunodeficiency virus 1; test: Antiviral activity against HIV1 mutant strain 5; type: functional, organism-based
[38] = Metabolic stability in rat liver microsomes assessed as compound remaining at 5 uM in presence of 0.5 uM ritonavir by RP-HPLC; type: ADME, Microsome; settings: with ritonavir 0.5 uM, read-out: Stability
[39] = test system: Human immunodeficiency virus 1; test: Antiviral activity against HIV1 mutant strain 7; type: functional, organism-based; how it was run: as §4
[40] = Metabolic stability in rat liver microsomes assessed as compound remaining at 5 uM by RP-HPLC; type: ADME, Microsome; settings: read-out: Stability; how it was run: as §3
[41] = test system: Human immunodeficiency virus 1; test: Antiviral activity against HIV1 3B in presence of 50% human serum; type: functional, organism-based; settings: Human immunodeficiency virus 1, 3B
[42] = Plasma clearance in Beagle dog at 15 mg/kg, iv; type: ADME, organism-based, Canis lupus familiaris; design: dose 15 mg/kg, route intravenous
[43] = test system: Human immunodeficiency virus 1; test: Ratio of EC50 for HIV1 mutant strain 2 to EC50 for wild type HIV1; type: functional; how it was run: as §2

SMILES: COc1cccc(C[C@H](NC(=O)c2cccc(N)c2Cl)[C@H](O)C(=O)N2CSC(C)(C)[C@H]2C(=O)NCc2c(C)cccc2C)c1
EC50 [1]: 150 nM
Ratio EC50 [2]: 4
EC50 [3]: 22 nM
EC50 [4]: 106 nM
IC50 [5]: 22 nM
AUC [6]: 52.8 µM·h
remaining at 5 µM [7]: 90%
Stability [8]: 47%
EC50 [9]: 122 nM
remaining at 5 µM [10]: > 95%
EC50 [11]: 5.6 nM
remaining at 5 µM [12]: 55%
remaining at 5 µM [13]: > 95%
Stability [14]: > 95%
Ratio EC50 [15]: 22
remaining at 5 µM [16]: 93%
EC50 [17]: 96 nM
Cmax [18]: 2800 nM
Cmax [19]: 5300 nM
Vd [20]: 1.3 L/kg
concentration at 12 h [21]: 130 nM
Tmax [22]: 3 h
Ratio EC50 [23]: 7
Ki [24]: 0.134 nM
AUC [25]: 15.6 µM·h
remaining at 5 µM [26]: > 95%
Ratio EC50 [27]: 27
Tmax [28]: 2 h
remaining at 5 µM [29]: 36%
bioavailability [30]: 71%
Ratio EC50 [31]: 38
Ratio EC50 [32]: 17
concentration at 12 h [33]: 2950 nM
EC50 [34]: 4 nM
remaining at 5 µM [35]: 64%
remaining at 5 µM [36]: 49%
EC50 [37]: 214 nM
remaining at 5 µM [38]: 41%
EC50 [39]: 42 nM
remaining at 5 µM [40]: 21%
EC50 [41]: 6 nM
clearance [42]: 18.3 mL/min/kg
Ratio EC50 [43]: 19

remaining at 5 µM [7]: 92%
Stability [8]: 49%
remaining at 5 µM [10]: 55%
remaining at 5 µM [12]: 31%
remaining at 5 µM [13]: 93%
Stability [14]: 91%
remaining at 5 µM [16]: 56%
Cmax [18]: 3100 nM
Vd [20]: 1.6 L/kg
concentration at 12 h [21]: 30 nM
Ki [24]: 0.035 nM
AUC [25]: 6.5 µM·h
remaining at 5 µM [26]: 59%
Tmax [28]: 0.5 h
remaining at 5 µM [29]: 46%
bioavailability [30]: 25%
EC50 [34]: 26 nM
remaining at 5 µM [35]: 27%
remaining at 5 µM [36]: 13%
remaining at 5 µM [38]: 16%
remaining at 5 µM [40]: 12%
EC50 [41]: 52 nM
clearance [42]: 15 mL/min/kg
SMILES: Cc1ccccc1CNC(=O)[C@H]1N(C(=O)[C@@H](O)[C@H](Cc2ccccc2)NC(=O)c2cccc(O)c2C)CSC1(C)C

SMILES: Cc1cccc(C)c1OCC(=O)N[C@@H](Cc1ccccc1)[C@@H](O)C[C@H](Cc1ccccc1)NC(=O)[C@H](C(C)C)N1CCCNC1=O [LOPINAVIR]
EC50 [1]: 214 nM
EC50 [3]: 66 nM
EC50 [4]: 251 nM
remaining at 5 µM [7]: 83%
EC50 [9]: 657 nM
EC50 [11]: 3.7 nM
remaining at 5 µM [12]: > 95%
remaining at 5 µM [13]: > 95%
remaining at 5 µM [16]: > 95%
EC50 [17]: 411 nM
remaining at 5 µM [26]: > 95%
remaining at 5 µM [29]: 16%
EC50 [34]: 8 nM
remaining at 5 µM [36]: 10%
EC50 [37]: 807 nM
remaining at 5 µM [38]: 83%
EC50 [39]: 212 nM
remaining at 5 µM [40]: 11%
EC50 [41]: 8 nM
